High-throughput results from PubChem.
Not all results are given here.
PGC1a acetyl up – compounds raising PGC1a acetylation signal, primary screen, PGC1a modulator project, cell-based, U2OS, AlphaScreen, signal-increasing mode; overnight; activation, % at 15.6 µM; 350,000 compounds, 0.21% hits;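 active = every replicate reaching activation of at least 50%, whatever the mean replicate activation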;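 also: hits raise the AlphaScreen acetylation signal above neutral controls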
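Test system: U2OS cells expressing flag-PGC1a plus GCN5; Amount: 7000 U2OS cells per well; Compound: single test concentration per compound; Incubation: compound overnight at 37 °C, each detection step 1 h RT; Signal: AlphaScreen lysate read.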
Large screens that a line does not name were inactive.

CCOC(=O)C1CCN(C(=O)CSc2ccc(Br)cc2)CC1	none
C#CC(CC)(CC)NC(=O)c1ccc(Br)s1	none
CCCCSc1ccc(NC(=O)c2cccnc2)cc1	PGC1a acetyl up 70
O=C(CSc1nnnn1-c1ccc(F)cc1)NNC(=O)c1ccco1	none
COc1ccc(-c2cnc3c(c2)C(=O)N([C@H](C)CO)C[C@H](C)[C@@H](CN(C)C(=O)C2CC2)O3)cc1	none
CCCOC(=O)c1ccc(-n2nnnc2SCC(=O)N2CCCCC2)cc1	none
Cc1ccc(NC(=O)c2ccc([N+](=O)[O-])o2)cc1C	PGC1a acetyl up 90
CC1=C(Cl)C2=NS(=O)(=O)CCN2C=C1Cl	none
Cc1ccc(NC(=O)c2ccc(NCC3CCCO3)c([N+](=O)[O-])c2)cc1Cl (centres undefined)	none
CCOc1ccc(C(C)=O)cc1N1C(=O)C2C3C=CC(C3=C(C)C)C2C1=O (centres undefined)	none
CC(=O)c1cccc(NC(=S)NC(=O)c2ccc(Br)cc2)c1	none
Cc1cccc(OC2(c3ccccc3)OC(=O)c3ccccc32)c1C (centres undefined)	PGC1a acetyl up 91
CCCn1c(=O)c2ccccc2n2c(SCc3c(C(=O)OCC)oc4ccccc34)nnc12	none
Clc1ccccc1CN1CCSCC1	none
CC(C)NC(=O)Nc1ccc2c(c1)C(=O)N([C@H](C)CO)C[C@@H](C)[C@H](CN(C)S(=O)(=O)c1ccccc1)OCCCC[C@@H](C)O2	none
Cc1cc(NS(=O)(=O)c2ccc(NC(=O)COc3c(C)cc(Br)cc3C)cc2)no1	none
O=C(N[C@@H]1CC[C@@H](CCNS(=O)(=O)c2ccccc2Cl)O[C@@H]1CO)c1ccc(F)cc1	none
COCC#Cc1ccc2c(c1)O[C@H](CN(C)C(=O)CN(C)C)[C@@H](C)CN([C@@H](C)CO)S2(=O)=O	none
Nc1cc(N)nc(SCC(=O)Nc2ccccc2N2CCOCC2)n1	none
C=CCN1C(=O)N(/C=C/C)c2cccc3cccc1c23	PGC1a acetyl up 60
O=C(c1cccc([N+](=O)[O-])c1)N1CCc2ccccc21	none
C#CCN1[C@H](/C=C/C2CC2)[C@H](Cc2ccccc2)OC(=O)[C@@H]1[C@@H]1N[C@@H](C(=O)OC)C(C)(C)S1	none
CC(=O)N1CCN(C(C)=O)C1c1ccccc1	none
CCOc1ccc(S(=O)(=O)N(C)c2ccc(OCC(=O)N3c4ccc(C)cc4C4CN(C)CCC43)cc2)cc1 (centres undefined)	none
CSc1nn(-c2ccc(C(=O)OC(C(=O)NC(N)=O)C(C)C)cc2)c(=S)s1 (centres undefined)	none
CCOc1ccc2c(c1)C(C)=CC(C)(C)N2S(=O)(=O)c1ccc(NC(C)=O)cc1	PGC1a acetyl up 106
CC1CCCCC1NC(=O)C1CCN(S(=O)(=O)N2CCOCC2)CC1 (centres undefined)	none
COc1cccc(CN2C[C@@H]3N[C@H](C2)C3c2ccc(-c3ccccc3F)cc2)c1 (some centres undefined)	PGC1a acetyl up 108.2
COc1cccc(-c2ccc(C3[C@@H]4CN(Cc5ccccn5)C[C@H]3N4)cc2)c1 (some centres undefined)	PGC1a acetyl up 55.5
Cc1cccc(N(CC(=O)NC(C)(C)C)C(=O)CNC(=O)c2cccs2)c1	none
O=Nc1ccc(O)c2ncccc12	PGC1a acetyl up 245
NC(=O)C1CCCCc2c1[nH]c1ccc(Cl)cc21 (centres undefined)	PGC1a acetyl up 664
COc1cccc(N(CC(=O)NCc2cccnc2)S(C)(=O)=O)c1	PGC1a acetyl up 89
Cc1cc(C)nc(SCC(=O)OCN2C(=O)c3ccccc3C2=O)n1	PGC1a acetyl up 67
CCn1cc([N+](=O)[O-])c(C(=O)NCc2ccc3c(c2)OCO3)n1	none
N#C/C(=C\C=C\c1ccccc1[N+](=O)[O-])C(=O)NCc1ccccc1	PGC1a acetyl up 128
CC(C)NC(=O)N(C)C[C@H]1Oc2c(NS(=O)(=O)c3cn(C)cn3)cccc2C(=O)N([C@@H](C)CO)C[C@@H]1C	none
O=[N+]([O-])c1cc(F)c2cccnc2c1O	none
CSc1nc(SC)c2c3c(oc2n1)COC(C)(C)C3	PGC1a acetyl up 58
COc1ccc([N+](=O)[O-])cc1NCc1ccccc1	PGC1a acetyl up 83.6
O=C(CCCCCCC(=O)Nc1ccccc1)NO	none
O=S(=O)(c1ccc(Br)s1)N1CCN(Cc2ccc3c(c2)OCO3)CC1	none
O=C(CSc1nnc(-c2ccco2)n1-c1ccccc1)Nc1c(Cl)cc(Cl)cc1C(=O)O	none
Cn1cccc1C(=O)OCC(=O)Nc1ccc2c(c1)CCC2	PGC1a acetyl up 83
O=C(COC(=O)C1CC2CCCC(C1)C2=O)Nc1ccc(F)c(Cl)c1 (centres undefined)	none
Fc1cccc(-c2ccc([C@@H]3[C@@H]4CN(Cc5nccs5)C[C@H]3N4)cc2)c1	PGC1a acetyl up 75.2
C=C1C(=O)O[C@@H]2[C@H]1[C@@H](OC(=O)/C(C)=C/C)C/C(C)=C\C(=O)/C=C(\C)[C@@H]2O	PGC1a acetyl up 197.7
CCCOc1ccccc1-n1sc2c(c1=S)-c1cc(OC)cc3c1N(C(=O)C3=O)C2(C)C	none
COc1cc2nc(SCc3c(C)noc3C)n(CCC3=CCCCC3)c(=O)c2cc1OC	none
C[C@@H]1CCCCO[C@H](CN(C)C(=O)NC2CCCCC2)[C@@H](C)CN([C@@H](C)CO)C(=O)c2cc(NC(=O)NC3CCCCC3)ccc2O1	none
COc1ccc(-c2ccc(/C=N/NC(=O)Cc3nnc(N)s3)o2)cc1Cl	none
O=C1Nc2ccccc2N=C(c2ccccc2)C1N(Cc1ccc(F)cc1)C(=O)c1cccnc1 (centres undefined)	none
O=S(=O)(Nc1ccccn1)c1ccc(-n2cccn2)cc1	none
O=C(CC(Nc1ccc(F)cc1)C(=O)O)c1ccccc1 (centres undefined)	PGC1a acetyl up 76
O=[N+]([O-])c1ccc(Oc2ccc(F)cc2)c2ccncc12	none
CN(C)C(=O)C[C@H]1CC[C@H](NC(=O)C2CCC2)[C@@H](CO)O1	none
Cc1ccc(OCC(=O)N2CC(C)OC(C)C2)c([N+](=O)[O-])n1 (centres undefined)	none
Cn1ncc(C(=O)Nc2ccc(Cl)cc2)c1C(F)(F)F	none
CCOC(=O)CNC(=O)OC1CCN2Cc3ccccc3N=C12 (centres undefined)	none
COCC#Cc1cnc2c(c1)C(=O)N([C@H](C)CO)C[C@@H](C)[C@@H](CN(C)C(=O)c1cccnc1)O2	none
O=C1CN(C(=O)Cn2ncc(Cl)c(Cl)c2=O)c2ccccc2N1	PGC1a acetyl up 74
C[C@@H]1CN([C@@H](C)CO)C(=O)c2cccc(NC(=O)Nc3ccccc3)c2O[C@H]1CN(C)S(=O)(=O)c1cccs1	none
O=C(N/N=C/C(Br)=C/c1ccccc1)c1cccs1	PGC1a acetyl up 166.4
COC(=O)c1cc(CN2C(=O)c3ccccc3C2=O)c(O)c([N+](=O)[O-])c1	none
CC1=C(C(=O)OCc2ccc3c(c2)OCO3)C(c2ccccc2)NC(=O)N1 (centres undefined)	none
COc1cccc(CN2C[C@@H]3N[C@H](C2)C3c2ccc(-c3cccc(C#N)c3)cc2)c1 (some centres undefined)	PGC1a acetyl up 79.3
